Assay outcomes (PubChem BioAssay)
T cruzi inh = blocks replication of Trypanosoma cruzi. T. cruzi beta-gal in NIH3T3, luminescence, 90 h. inhibition, % (test concentration not listed). hit rate 1.4% among 300,000;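 active means mean inhibition across valid replicates above about 55%, limit read from the data; inconclusive means mean below that limit but half or more replicates reach it; inactive means mean below it, under half of replicates reach it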;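 further: signal also drops with host cell toxicity which is not excluded here; higher percent means less beta-gal luminescence so fewer parasites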
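assay system = mouse NIH/3T3 fibroblasts infected with β-gal-expressing T. cruzi Tulahuen C4 | input = 5,000 NIH/3T3 host cells per well | buffer or medium = DMEM plus 2% FBS | timing = 3 h host attachment, then at least 90 h co-culture | measured by = GalScreen luminescence, 60 min | evaluation = luminescence reflecting intracellular parasite burden, expressed as percent inhibition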
Calb FLC = C. albicans growth modulation with fluconazole | C. albicans CaCi-2 + fluconazole, Alamar Blue growth, 48 h | growth inhibition, % (concentration not given with the values) | hit rate 0.57% among 300,000 | AID 1979;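 active means growth inhibition above about 58% in most replicates, limit read from the data, passing the limit was not always enough; inconclusive means exactly half the replicates above a set limit; inactive means most replicates below a set limit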;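 further: all wells also contain fluconazole at 8 µg/ml as a sub-toxic cotreatment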
PolyA inhibitor = yeast polyadenylation inhibition. S. cerevisiae SKY197-pL101 polyadenylation reporter, beta-gal luminescence; efflux-impaired pdr1/pdr3 knockout yeast; score 100 = 6 SD above DMSO. activity score, % at 12 µM. hit rate 0.02% among 300,000. AID 1875;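 active means lowest replicate activity score at least 50, where 100 means six control SD above control mean; inconclusive means lowest score under 50 but half or more replicates reach 50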;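 further: yeast exposed to compound for 9 h at 30 °C; higher score means more reporter readthrough which indicates perturbed polyadenylation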
CSC inhib = cancer stem cell inhibition; cancer stem cell-like cells viability, luminescence; AID 2717; hit rate 1.1% among 300,000; inhibition, % at 7.5 µM; in the data active means inhibition above about 75%; inconclusive means no clear call, values can overlap the other calls; tested in HMLE shEcad cells
HIF activator = HIF pathway transcriptional activation; U2OS HRE-luciferase reporter, luminescence; normalized: DMSO 0%, desferrioxamine 100%; activation, % at 7.5 µM (by protocol); hit rate 0.32% among 300,000; AID 1910;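 active means mean activation of at least 10% of the iron chelator positive control signal, with at least half of replicates also reaching 10%; inconclusive means mean and replicate majority disagree about reaching 10%; inactive means mean and most replicates under 10%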
Beta cell apopt = blocks beta cell apoptosis; hit rate 0.8% among 300,000; AID 435005; protection from apoptosis, % (no concentration beside the values); INS-1E cytokine-induced death, ATP luminescence, 48 h; percent of positive-control rescue, neutral wells zero;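 active means Every replicate reaches about 75%, or at least half do and their mean reaches it too, limit read from the data; inconclusive means At least half of replicates reach the limit but their mean does not; inactive means Under half of replicates reach the limit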;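 further: higher means more ATP so stronger rescue from cytokine killing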
Each line names hits and unclear results; the compound was inactive in the other large screens. Most compounds without a hit are left out; they make up all but 3.1% or so of the library.

CCOC(=O)c1nn(-c2ccc(Br)cc2)cc1C(=O)c1cccc2ccccc12	none
COC(=O)c1cc2ccsc2n1CC(=O)N(C)c1ccccc1	none (no result: CSC inhib, Beta cell apopt)
O=c1c2ccccc2oc2cc(-c3ccc4[nH]ccc4c3)ccc12	CSC inhib 83.1
S=c1nc[nH]c2c1ncn2C1CCCO1 (stereo not drawn)	CSC inhib 122.3
O=C(NCc1ccccc1)c1ccc(C(=O)N(C2CCCCC2)C2CCCCC2)cc1	T cruzi inh 60.7
COc1ccc(CCC(=O)N(C)CC(=O)Nc2ccc(Cl)c(C(F)(F)F)c2)cc1	none
CC(C)Cc1nc2sc3c(NCc4ccco4)ncnc3c2c2c1COC(C)(C)C2	none
C[C@H]1CC[C@H]2C(=O)N3[C@H](c4ccccc4Br)[C@@H](C)CC[C@H]3C(=O)N2[C@@H]1c1ccccc1Br	Beta cell apopt 110
Cc1c(C(=O)N2CCCC2)c(S(=O)(=O)Nc2ccccc2)c(C)n1C	none
COc1ccccc1N(CC(=O)N/N=C/c1c(O)ccc2ccccc12)S(C)(=O)=O	HIF activator 11.1, Beta cell apopt 87.0
Cc1ccc(C(=O)NC(=S)NNC(=O)COc2ccc([N+](=O)[O-])cc2)cc1	none
Cc1nc(-n2[nH]c3c(c2=O)CCCC3)[nH]c(=O)c1Cc1ccccc1	T cruzi inh 69, Calb FLC 89, HIF activator 12
Cc1nnc(NC(=O)c2c(-c3ccccc3Cl)noc2C)s1	Calb FLC 83
OC1CCN(Cc2cccc(Oc3ccccc3)c2)CC1	T cruzi inh 67.6
CCOC(=O)c1cnc(-n2nc(C)cc2C)nc1N(C)C	none
O=C(N/N=C/c1ccc([N+](=O)[O-])s1)C(O)c1ccccc1 (stereo not drawn)	T cruzi inh 77, Beta cell apopt 94
O=c1[nH]c(-c2ccccn2)nc(C(F)(F)F)c1Br	T cruzi inh 65.6, Calb FLC 107.8
O=C(OCc1csc(-c2ccccc2)n1)c1ccccc1O	none
COc1ccc2cc(S(=O)(=O)NCc3cccnc3)ccc2c1	none
CC(C)C(=O)NNC(=O)CN1CCN(c2nc(-c3ccccc3)cs2)CC1	none
O=c1c2ccccc2nc2c3ccccc3c(NCCN3CCOCC3)nn12	HIF activator 26
CN(C(=O)Nc1ccc(C(C)(C)C)cc1)C1CCCCC1	none
O=C(CN1CCCCC1)N1CCCc2ccccc21	HIF activator 89.6
Cc1ccc(-c2nc(NC(=O)c3nn(C)cc3[N+](=O)[O-])sc2C)cc1	Beta cell apopt 116.0 (no result: CSC inhib)
O=C(COC(=O)c1ccc(=O)[nH]c1)Nc1cccc(S(=O)(=O)N2CCOCC2)c1	Calb FLC inconclusive
CCN(CC)S(=O)(=O)c1ccc(C(=O)Nc2cc3oc4ccccc4c3cc2OC)cc1	none
Cc1cc(C(=O)N/N=C/c2cccc(OC(=O)c3cccc(Br)c3)c2)n[nH]1	none (no result: T cruzi inh, PolyA inhibitor, HIF activator)
O=C(N/N=C/c1cc(Br)ccc1O)C(=O)Nc1ccccc1OC(F)(F)C(F)F	T cruzi inh 57, CSC inhib 96, HIF activator 12, Beta cell apopt 83
Cc1ccc(N2NC(C)(c3cccs3)NC2=S)cc1 (stereo not drawn)	Calb FLC 105
CCCN(C(=O)c1ccco1)c1nnc(-c2ccccc2C)s1	PolyA inhibitor inconclusive
CCCCCCCCSc1nnc2[nH]c(=O)cc(N)n12	none
Cc1cc(C)c(S(=O)(=O)N2CCN(S(=O)(=O)N3CCOCC3)CC2)c(C)c1	none
CCN(CC)S(=O)(=O)c1ccc(S(=O)(=O)N2CCC(N3CCCCC3)CC2)cc1	none
O=C(CCCc1c[nH]c2ccccc12)N[C@@H](Cc1c[nH]c2ccccc12)C(=O)O	none
Cc1ccc(-c2nc3ccc(Cl)cc3c(=O)n2O)cc1	Calb FLC 106.3
CC(C)(C)c1nnc(NC(=O)NS(=O)(=O)c2ccccc2)s1	none
CN1CCN(C(=O)CCCN2C(=O)/C(=C/c3ccccc3)SC2=S)CC1	none
N#Cc1ccc2[nH]c(CO)c(-c3ccccc3)c2c1	none
CCOc1ccc(NC(=O)C[n+]2ccc(N(C)C)cc2)cc1	none
Cc1ccc(S(=O)(=O)Nc2cc(Cl)c(O)c3ncccc23)cc1	Beta cell apopt 110
NC(=O)CC(NC(=O)c1ccccc1)c1ccc(N2CCCCCCC2)c([N+](=O)[O-])c1 (stereo not drawn)	none
O=C(CCc1ccccc1)N/N=C/c1cc(Br)ccc1O	HIF activator 12
CCOC(=O)c1sc(NC(=O)Nc2ccc(Cl)cc2)cc1C	T cruzi inh 65, Beta cell apopt 89
CC(=O)Cn1c(CN2CCCC2)nc2ccccc2c1=O	none
COC(=O)c1[nH]c2ccc(C)cc2c1NC(=O)CN1CCCc2ccccc21	T cruzi inh 85.3
Cc1ccc(N/N=C2\CS(=O)(=O)N(C)c3ccsc32)cc1	T cruzi inh 64
O=C(Nc1cccc([N+](=O)[O-])c1)c1ccncc1	none
CCOc1ccc(CCNC(=O)CN2C(=O)CCSc3ccccc32)cc1OCC	PolyA inhibitor 67
COc1ccc(OC)c(NC(=O)c2nc(S(=O)(=O)Cc3ccccc3)ncc2Cl)c1	CSC inhib 105.9, Beta cell apopt 80.4
CCCCN(C)CCNC(=O)c1nn(-c2ccc(OC)cc2)c(=O)c2c1c1ccccc1n2C	T cruzi inh 60.9
COc1ccc(C2C(C#N)=C(N)Oc3c2ccc2cccnc32)cc1OC (stereo not drawn)	Calb FLC 93, Beta cell apopt 99
C=CCn1c(N)nc2ccccc21	Calb FLC 82.3
Cn1c(COc2ccccc2O)[n+](C)c2ccccc21	none
COc1cc(NC(=O)C2CCN(S(=O)(=O)c3ccc4c(c3)CC(C)N4C(C)=O)CC2)cc(OC)c1OC (stereo not drawn)	none
COc1ccc2c(c1)OC[C@H]1[C@H]2N2C(=O)CN(CCc3c[nH]c4ccccc34)C(=O)[C@@]2(C)[C@H]1c1ccccc1	none (no result: T cruzi inh, Calb FLC, PolyA inhibitor, HIF activator)
Cc1cccnc1Nc1nc(-c2ccccn2)cs1	CSC inhib 101, HIF activator 182, Beta cell apopt 101
Cc1[nH]c2ccccc2c1/C=N/Nc1ccccc1[N+](=O)[O-]	T cruzi inh 61.5, CSC inhib 76.6
CN1CCN(Cc2cn[nH]c2-c2ccc(F)cc2F)[C@@H](c2ccccc2)C1	none
Cc1cc(NC(=O)c2c(-c3c(F)cccc3Cl)noc2C)no1	none
COc1ccc2ccccc2c1-c1sc(Nc2ccccc2)n[n+]1-c1ccc(F)cc1	T cruzi inh 61.3
O=C(OCC(=O)N1CCc2ccccc21)[C@@H]1CC(O)CN1S(=O)(=O)c1ccc(Cl)cc1 (stereo partly drawn)	none (no result: T cruzi inh, Calb FLC, PolyA inhibitor, HIF activator)
Oc1ccc(/C=N/Nc2cc(N3CCOCC3)nc(N3CCOCC3)n2)cc1O	none
O=C(OC1CCOC1=O)c1cc(S(=O)(=O)N2CCOCC2)c(Cl)cc1Cl (stereo not drawn)	none (no result: T cruzi inh, Calb FLC, PolyA inhibitor, CSC inhib, HIF activator)
